According to ChEMBL document CHEMBL4477235, “Evolution of a Novel, Orally Bioavailable Series of PI3Kδ Inhibitors from an Inhaled Lead for the Treatment of Respiratory Disease” (J Med Chem, 2016):
Several values for one entry are separate records, joined by “and”; a condition that tells them apart may be missing. Equal entries are not always repeated.

Columns and labels:
[1] = target: DNA-dependent protein kinase catalytic subunit (Homo sapiens) (UniProt P78527); test: Inhibition of DNA-PK (unknown origin)
Homo sapiens [2] = species on record: Homo sapiens; test: Selectivity ratio of IC50 for PI3Kalpha (unknown origin) to IC50 for PI3Kdelta (unknown origin)
Method in brief: (§1)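 Ratio of each isoform's HTRF IC50 to the PI3Kδ HTRF IC50. Enzymes were preincubated 15 min with 4-fold compound dilutions in HEPES pH 7.0, MgCl2, DTT buffer. […] PIP2 was 5 µM for δ and 8 µM for α/β/γ. 60 min reaction, then EDTA quench with GRP-1 PH domain/APC/Eu detection. Four-parameter fit.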

[3] = Half life in Brown Norway rat acute OVA model of TH2-driven lung inflammation at 3 mg/kg, po pretreated for 30 mins followed by OVA challenge; format: ADME, organism-based; settings: in vivo
[4] = AUC(infinity) in Brown Norway rat acute OVA model of TH2-driven lung inflammation at 9 mg/kg, po pretreated for 30 mins followed by OVA challenge; format: ADME, organism-based; parameters: dose 9 mg/kg, route oral, time infinity; settings: in vivo
Method in brief: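 Male Brown Norway rats weighing 250–300 g were sensitised intraperitoneally with 10 μg OVA plus 20 mg Al(OH)₃ in 1 mL on days 1 and 7. On day 21 or 28 they were challenged intratracheally with 0.2 mL OVA under isoflurane. Compound was dosed orally 30 min before challenge. Blood exposure was measured in the same animals, with the 1 h post-dose concentration also recorded.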

[5] = target: Tyrosine-protein kinase JAK2 (Homo sapiens, UniProt O60674); test: Inhibition of JAK2 (unknown origin)
[6] = target: Phosphatidylinositol 4-kinase type 2-alpha (Homo sapiens, UniProt Q9BTU6); test: Inhibition of PI4K2A (unknown origin)
[7] = target: Rho-associated protein kinase 1 (Homo sapiens, UniProt Q13464); test: Inhibition of ROCK1 (unknown origin)
Sequence of Rho-associated protein kinase 1 (Q13464 whole entry): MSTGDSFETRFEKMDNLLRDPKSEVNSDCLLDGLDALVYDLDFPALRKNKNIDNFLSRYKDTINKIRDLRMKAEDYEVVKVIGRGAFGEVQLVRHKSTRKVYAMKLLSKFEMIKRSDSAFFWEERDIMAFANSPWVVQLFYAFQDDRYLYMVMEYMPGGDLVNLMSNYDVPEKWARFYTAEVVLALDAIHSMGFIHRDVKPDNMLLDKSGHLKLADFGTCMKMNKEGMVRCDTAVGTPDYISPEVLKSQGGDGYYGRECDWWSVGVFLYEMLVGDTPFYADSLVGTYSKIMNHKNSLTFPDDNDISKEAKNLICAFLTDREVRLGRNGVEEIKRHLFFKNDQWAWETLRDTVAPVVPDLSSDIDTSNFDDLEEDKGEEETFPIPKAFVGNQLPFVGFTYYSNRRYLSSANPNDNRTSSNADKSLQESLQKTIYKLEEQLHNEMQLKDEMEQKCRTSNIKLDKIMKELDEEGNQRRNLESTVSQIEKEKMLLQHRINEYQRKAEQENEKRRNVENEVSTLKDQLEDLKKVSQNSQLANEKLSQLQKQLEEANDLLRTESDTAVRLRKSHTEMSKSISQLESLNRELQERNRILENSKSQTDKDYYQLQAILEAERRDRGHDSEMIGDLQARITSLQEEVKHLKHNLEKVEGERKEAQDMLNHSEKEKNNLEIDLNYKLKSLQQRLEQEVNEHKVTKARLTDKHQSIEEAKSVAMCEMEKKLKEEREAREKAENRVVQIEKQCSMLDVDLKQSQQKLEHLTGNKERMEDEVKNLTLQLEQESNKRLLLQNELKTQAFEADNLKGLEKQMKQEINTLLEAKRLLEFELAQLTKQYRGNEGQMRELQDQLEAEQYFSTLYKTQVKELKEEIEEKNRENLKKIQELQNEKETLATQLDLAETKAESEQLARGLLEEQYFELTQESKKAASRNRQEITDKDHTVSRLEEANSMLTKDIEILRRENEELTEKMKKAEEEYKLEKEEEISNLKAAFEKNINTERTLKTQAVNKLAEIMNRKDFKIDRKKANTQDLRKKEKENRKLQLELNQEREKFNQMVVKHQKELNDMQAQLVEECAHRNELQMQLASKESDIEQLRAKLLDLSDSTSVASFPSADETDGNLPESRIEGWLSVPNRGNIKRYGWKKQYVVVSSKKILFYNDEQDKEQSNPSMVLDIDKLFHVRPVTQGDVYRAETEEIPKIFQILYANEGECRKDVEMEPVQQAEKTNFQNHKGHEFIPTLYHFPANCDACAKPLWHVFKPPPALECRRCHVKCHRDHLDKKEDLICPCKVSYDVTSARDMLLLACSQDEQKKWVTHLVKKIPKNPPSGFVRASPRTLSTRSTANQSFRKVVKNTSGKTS

[8] = Fraction unbound in Brown Norway rat acute OVA model of TH2-driven lung inflammation at 3 mg/kg, po pretreated for 30 mins followed by OVA challenge measured 1 hr post dose by HPLC analysis; format: ADME, organism-based; settings: in vivo
Method in brief: (§2)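 Unbound concentration at 1 h post-dose estimated by an internal algorithm from binding to HPLC columns coated with HSA and α-glycoprotein.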

Sphingosine kinase 2 = Sphingosine kinase 2 (Homo sapiens, UniProt Q9NRA0); test: Inhibition of SPHK2 (unknown origin)
Sequence of Sphingosine kinase 2 (Q9NRA0 whole entry): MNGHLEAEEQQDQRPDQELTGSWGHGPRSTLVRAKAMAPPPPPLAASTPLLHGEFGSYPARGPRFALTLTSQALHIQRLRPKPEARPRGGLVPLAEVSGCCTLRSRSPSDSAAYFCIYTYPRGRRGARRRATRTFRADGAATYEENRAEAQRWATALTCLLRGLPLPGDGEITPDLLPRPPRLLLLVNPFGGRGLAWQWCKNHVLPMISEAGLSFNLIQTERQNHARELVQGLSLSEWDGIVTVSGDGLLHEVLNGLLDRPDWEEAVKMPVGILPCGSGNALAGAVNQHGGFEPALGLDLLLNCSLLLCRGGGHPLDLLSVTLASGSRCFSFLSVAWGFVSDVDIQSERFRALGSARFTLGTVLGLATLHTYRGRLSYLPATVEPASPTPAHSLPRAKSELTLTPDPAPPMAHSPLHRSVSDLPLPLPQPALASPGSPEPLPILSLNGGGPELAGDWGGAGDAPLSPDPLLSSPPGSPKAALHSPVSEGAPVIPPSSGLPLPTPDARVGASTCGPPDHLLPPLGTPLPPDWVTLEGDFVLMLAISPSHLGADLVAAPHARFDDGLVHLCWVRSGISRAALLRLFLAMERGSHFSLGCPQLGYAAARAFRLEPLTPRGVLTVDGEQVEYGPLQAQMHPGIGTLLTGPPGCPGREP

[9] = Inhibition of DAGK (unknown origin); parameters: species or system Homo sapiens
[10] = Clearance in Sprague-Dawley rat at 1 mg/kg, iv measured up to 7 hrs by LC-MS/MS analysis relative to liver blood flow; format: ADME, organism-based; settings: in vivo
Method in brief: (§3)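 Male Sprague Dawley rats (n = 2/route), intravenous dose as a solution in DMSO/PEG200/water (5:45:50 v/v/v) at 2 mL/kg. Serial tail-vein blood sampling over 0–7 h. LC–MS/MS quantification of parent. Noncompartmental analysis.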

Homo sapiens [11] = species on record: Homo sapiens; test: Selectivity ratio of IC50 for PI3Kgamma (unknown origin) to IC50 for PI3Kdelta (unknown origin); method in brief: as §1
[12] = target: Choline/ethanolamine kinase (Homo sapiens, UniProt Q9Y259); test: Inhibition of CHKB (unknown origin)
Aurora kinase B = Aurora kinase B (Homo sapiens, UniProt Q96GD4); test: Inhibition of Aurora B (unknown origin)
[13] = Fraction unbound in Brown Norway rat acute OVA model of TH2-driven lung inflammation at 9 mg/kg, po pretreated for 30 mins followed by OVA challenge measured 1 hr post dose by HPLC analysis; format: ADME, organism-based; settings: in vivo; method in brief: as §2
[14] = target: T1, Phosphatidylinositol 4,5-bisphosphate 3-kinase catalytic subunit delta isoform (Homo sapiens, UniProt O00329)
T1 sequence (O00329 whole entry): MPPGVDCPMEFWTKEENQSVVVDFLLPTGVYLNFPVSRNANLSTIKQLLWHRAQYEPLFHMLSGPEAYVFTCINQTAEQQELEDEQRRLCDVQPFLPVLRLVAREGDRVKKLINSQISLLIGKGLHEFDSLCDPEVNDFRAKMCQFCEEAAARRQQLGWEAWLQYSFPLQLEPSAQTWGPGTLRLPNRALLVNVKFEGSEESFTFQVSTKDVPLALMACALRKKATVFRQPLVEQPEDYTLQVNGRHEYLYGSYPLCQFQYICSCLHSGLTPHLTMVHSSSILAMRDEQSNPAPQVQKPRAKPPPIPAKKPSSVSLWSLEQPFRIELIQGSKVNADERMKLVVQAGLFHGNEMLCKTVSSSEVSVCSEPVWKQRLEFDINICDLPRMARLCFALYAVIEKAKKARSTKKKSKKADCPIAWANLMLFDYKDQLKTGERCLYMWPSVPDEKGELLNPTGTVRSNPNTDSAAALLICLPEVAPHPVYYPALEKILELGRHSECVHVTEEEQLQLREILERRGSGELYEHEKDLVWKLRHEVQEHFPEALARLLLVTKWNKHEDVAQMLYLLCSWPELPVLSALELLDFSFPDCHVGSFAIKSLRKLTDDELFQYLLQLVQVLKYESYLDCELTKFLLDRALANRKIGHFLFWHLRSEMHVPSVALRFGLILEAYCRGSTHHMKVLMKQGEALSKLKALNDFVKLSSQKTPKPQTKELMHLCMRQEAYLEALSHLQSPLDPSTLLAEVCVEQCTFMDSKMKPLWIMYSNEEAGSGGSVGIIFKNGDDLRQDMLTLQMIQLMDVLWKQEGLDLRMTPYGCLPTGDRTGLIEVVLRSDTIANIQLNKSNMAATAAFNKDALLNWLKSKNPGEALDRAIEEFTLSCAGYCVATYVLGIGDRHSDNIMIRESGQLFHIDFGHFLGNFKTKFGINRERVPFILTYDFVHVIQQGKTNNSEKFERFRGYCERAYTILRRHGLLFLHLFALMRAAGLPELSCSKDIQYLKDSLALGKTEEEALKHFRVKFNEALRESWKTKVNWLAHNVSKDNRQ

[15] = Half life in Sprague-Dawley rat at 1 mg/kg, iv by LC-MS/MS analysis; format: ADME, organism-based; settings: in vivo; method in brief: as §3
[16] = target: Tyrosine-protein kinase Lck (Homo sapiens, UniProt P06239); test: Inhibition of LCK (unknown origin)
Sequence of Tyrosine-protein kinase Lck (P06239 whole entry): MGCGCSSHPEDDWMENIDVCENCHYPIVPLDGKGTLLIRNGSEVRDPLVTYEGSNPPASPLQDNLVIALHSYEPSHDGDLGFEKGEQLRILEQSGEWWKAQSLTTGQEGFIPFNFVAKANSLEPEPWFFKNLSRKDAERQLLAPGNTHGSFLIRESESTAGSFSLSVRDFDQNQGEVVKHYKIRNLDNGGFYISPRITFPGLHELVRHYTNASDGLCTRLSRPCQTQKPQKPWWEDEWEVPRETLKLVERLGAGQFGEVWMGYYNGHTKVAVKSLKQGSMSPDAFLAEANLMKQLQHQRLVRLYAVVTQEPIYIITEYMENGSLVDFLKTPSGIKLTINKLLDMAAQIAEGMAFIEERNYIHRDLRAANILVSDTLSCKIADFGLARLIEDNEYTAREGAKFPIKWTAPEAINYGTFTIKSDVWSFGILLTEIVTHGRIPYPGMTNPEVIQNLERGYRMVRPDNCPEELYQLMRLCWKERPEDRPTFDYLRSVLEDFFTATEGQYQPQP

[17] = target: Serine/threonine-protein kinase mTOR (Homo sapiens, UniProt P42345); test: Inhibition of FRAP1 (unknown origin)
[18] = target: T1, Phosphatidylinositol 4,5-bisphosphate 3-kinase catalytic subunit delta isoform; remark: listed apart in the source
Choline kinase alpha = Choline kinase alpha (Homo sapiens, UniProt P35790); test: Inhibition of choline kinase alpha (unknown origin)
[19] = AUC(infinity) in Wistar Han rat at 1 mg/kg; format: ADME, organism-based; parameters: dose 1 mg/kg, time infinity; settings: in vivo
[20] = target: Phosphatidylinositol 4-phosphate 3-kinase C2 domain-containing subunit beta (Homo sapiens, UniProt O00750); test: Inhibition of PIK3C2B (unknown origin)
[21] = target: Inhibitor of nuclear factor kappa-B kinase subunit beta (Homo sapiens, UniProt O14920); test: Inhibition of IKK2 (unknown origin)
[22] = target: Leucine-rich repeat serine/threonine-protein kinase 2 (Homo sapiens, UniProt Q5S007); test: Inhibition of LRRK2 (unknown origin)
Sequence of Leucine-rich repeat serine/threonine-protein kinase 2 (Q5S007 whole entry): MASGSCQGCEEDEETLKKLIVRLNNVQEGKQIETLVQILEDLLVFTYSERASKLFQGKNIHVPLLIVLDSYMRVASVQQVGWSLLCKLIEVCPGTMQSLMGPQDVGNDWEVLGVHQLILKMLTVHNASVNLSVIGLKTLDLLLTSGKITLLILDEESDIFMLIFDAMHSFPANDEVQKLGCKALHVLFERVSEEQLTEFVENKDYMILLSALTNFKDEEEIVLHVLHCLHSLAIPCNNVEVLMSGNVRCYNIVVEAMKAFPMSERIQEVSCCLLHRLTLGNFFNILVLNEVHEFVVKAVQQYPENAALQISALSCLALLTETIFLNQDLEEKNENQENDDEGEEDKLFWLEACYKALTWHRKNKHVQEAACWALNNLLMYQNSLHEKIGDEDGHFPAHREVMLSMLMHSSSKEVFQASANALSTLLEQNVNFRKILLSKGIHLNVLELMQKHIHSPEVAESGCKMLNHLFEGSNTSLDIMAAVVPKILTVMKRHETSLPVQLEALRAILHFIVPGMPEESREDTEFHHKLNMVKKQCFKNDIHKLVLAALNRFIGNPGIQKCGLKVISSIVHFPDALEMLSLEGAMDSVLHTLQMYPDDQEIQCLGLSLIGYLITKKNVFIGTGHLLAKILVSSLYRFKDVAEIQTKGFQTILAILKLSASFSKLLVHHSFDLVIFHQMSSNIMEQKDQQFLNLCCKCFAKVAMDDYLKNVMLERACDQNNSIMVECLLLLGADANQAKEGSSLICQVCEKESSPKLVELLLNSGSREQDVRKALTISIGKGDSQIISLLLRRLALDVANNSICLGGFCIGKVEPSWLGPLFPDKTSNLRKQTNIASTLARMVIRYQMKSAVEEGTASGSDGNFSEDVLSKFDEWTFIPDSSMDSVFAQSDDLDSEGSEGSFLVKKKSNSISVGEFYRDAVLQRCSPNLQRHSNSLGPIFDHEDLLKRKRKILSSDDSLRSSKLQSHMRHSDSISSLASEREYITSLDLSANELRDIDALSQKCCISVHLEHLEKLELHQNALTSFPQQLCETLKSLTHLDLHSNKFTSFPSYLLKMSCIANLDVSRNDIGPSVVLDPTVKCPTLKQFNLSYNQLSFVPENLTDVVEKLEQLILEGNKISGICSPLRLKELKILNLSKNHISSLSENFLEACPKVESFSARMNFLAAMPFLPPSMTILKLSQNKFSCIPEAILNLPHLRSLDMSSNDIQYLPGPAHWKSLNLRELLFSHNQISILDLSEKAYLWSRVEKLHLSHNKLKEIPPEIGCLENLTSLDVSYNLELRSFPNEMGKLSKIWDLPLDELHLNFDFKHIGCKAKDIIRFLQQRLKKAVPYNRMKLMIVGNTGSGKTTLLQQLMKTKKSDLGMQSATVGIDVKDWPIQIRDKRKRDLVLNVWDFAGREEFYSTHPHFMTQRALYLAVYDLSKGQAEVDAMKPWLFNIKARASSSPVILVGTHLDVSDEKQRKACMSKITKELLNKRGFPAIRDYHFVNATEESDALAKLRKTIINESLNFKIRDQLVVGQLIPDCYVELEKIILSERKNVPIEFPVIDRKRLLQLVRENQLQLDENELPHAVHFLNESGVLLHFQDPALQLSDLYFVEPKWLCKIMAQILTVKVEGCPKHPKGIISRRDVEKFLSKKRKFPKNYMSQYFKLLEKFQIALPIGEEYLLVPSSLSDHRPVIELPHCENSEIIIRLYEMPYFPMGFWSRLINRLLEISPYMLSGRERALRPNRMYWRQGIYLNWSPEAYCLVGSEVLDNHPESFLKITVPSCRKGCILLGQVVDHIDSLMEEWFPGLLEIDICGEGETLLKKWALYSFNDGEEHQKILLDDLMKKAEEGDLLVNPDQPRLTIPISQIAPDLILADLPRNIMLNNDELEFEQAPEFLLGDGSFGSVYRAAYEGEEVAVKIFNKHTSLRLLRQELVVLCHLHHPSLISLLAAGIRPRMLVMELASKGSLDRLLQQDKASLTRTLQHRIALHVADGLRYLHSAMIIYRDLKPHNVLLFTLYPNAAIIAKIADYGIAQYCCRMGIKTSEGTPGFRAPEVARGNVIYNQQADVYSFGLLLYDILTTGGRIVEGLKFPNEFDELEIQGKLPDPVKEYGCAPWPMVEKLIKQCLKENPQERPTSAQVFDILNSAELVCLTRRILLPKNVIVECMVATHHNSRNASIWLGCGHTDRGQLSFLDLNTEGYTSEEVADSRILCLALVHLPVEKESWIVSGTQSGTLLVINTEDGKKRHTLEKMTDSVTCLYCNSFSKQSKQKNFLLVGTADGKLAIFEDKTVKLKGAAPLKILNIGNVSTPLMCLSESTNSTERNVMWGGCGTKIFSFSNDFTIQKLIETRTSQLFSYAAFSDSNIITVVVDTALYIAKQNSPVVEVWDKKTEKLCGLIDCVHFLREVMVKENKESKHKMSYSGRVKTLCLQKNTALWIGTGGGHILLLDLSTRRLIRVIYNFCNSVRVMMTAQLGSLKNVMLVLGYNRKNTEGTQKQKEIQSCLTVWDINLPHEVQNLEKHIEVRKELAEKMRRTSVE

[23] = target: Phosphatidylinositol 4-kinase alpha (Homo sapiens, UniProt P42356); test: Inhibition of PIK4A (unknown origin)

Molecule COc1ncc(-c2cc3c(c(NC(=O)CN4CCOCC4)c2)COC3)cc1NS(C)(=O)=O has a pIC50(app) [1] of 5.6, a Ratio IC50 (Homo sapiens [2]) of 25 and a half-life [3] of 636 min. The AUC(0-inf) [4] was 2620 ng·h/mL, the IC50 [5] was over 10 µM and the IC50 [6] was over 10 µM. The IC50 [7] was over 10 µM, the “Drug uptake(free)” value [8] was 0.032 µM and the IC50 (Sphingosine kinase 2) was over 10 µM. It also gave a pIC50 [9] of under 5, a CL [10] of under 20% and a Ratio IC50 (Homo sapiens [11]) of 50. For the same molecule, the IC50 [12] was over 10 µM, the IC50 (Aurora kinase B) was over 10 µM and the “Drug uptake(free)” value [13] was 0.22 µM. For the same molecule, the IC50 [14] was 158 nM, the half-life [15] was 78 min and the IC50 [16] was over 10 µM. For the same molecule, the IC50 [17] was over 10 µM, the IC50 [18] was 158 to 251 nM and 250 nM and the IC50 (Choline kinase alpha) was over 10 µM. For the same molecule, the AUC(0-inf) [19] was 673 ng·h/mL, the IC50 [20] was over 10 µM and the IC50 [21] was over 10 µM. For the same molecule, the IC50 [22] was over 10 µM and the IC50 [23] was over 10 µM.
